The list is not random: actives were taken first. Their share in the collection is about 2%.
DENV2 CPE: inhibitors of DENV2 cytopathic effect, primary screen, cell-based, plate reader, single concentration | DENV2-infected cells, cytopathic effect rescue | CPE inhibition, % at 9.99 µM | actives 1.7% (n = 350,000) | AID 651640, 2012; in the data active = CPE inhibition above about 20%, passing the limit was not always enough; inconclusive = no clear call, values can overlap the other calls; tested in BHK-21 cells;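 note: 0% = median of neutral control wells and 100% = median of positive control wells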
FN deposition inh: inhibitors of fibronectin matrix deposition, primary screen, AH1F cells, Alexa488-fibronectin fluorescence, plate reader. AH1F fibroblasts, overnight. inhibition, % at 12.6 µM. actives 0.086% (n = 350,000). AID 743247, 2014;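 active = mean inhibition across replicates of 30% or more, regardless of how many single replicates reach that level; inconclusive = mean under 30% yet at least half of replicates reach 30%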;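 note: positive control wells lacked labelled fibronectin entirely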
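Material – AH1F fibroblast monolayer, labelled fibronectin deposition · Reagent – labelled fibronectin 24 nM · Timing – 1 h adhesion, overnight exposure · Measured by – fluorescence at 485 nm excitation, 525 nm emission · Read-out – inhibition of fibronectin deposition signal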
XiGFP reactiv: activators of inactive X chromosome reactivation, primary screen, imaging, XiGFP fibroblasts, GFP high-content imaging, set 2; XiGFP mouse fibroblasts, % GFP-positive cells imaging, 3 d; cells co-treated with 5-aza-dC sensitizer; scaled so ellipticine positive control = 100%; activation, % at 7.58 µM; actives 0.055% (n = 360,000);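 active = mean normalized replicate activation at least 10% and every replicate at or above 10%; inconclusive = only one of the two criteria met; inactive = mean below 10% and not all replicates reach 10%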;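 note: 0% = median of on-plate neutral control wells and 100% = ellipticine 6 µM median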
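System: SV40-immortalized XiGFP fibroblast cells, line 68-5-11 / Incubation: 3-day compound exposure, then 15 min fixation at room temperature / Compound: single concentration per compound, delivered by pin transfer / Buffer or medium: DMEM plus 5-aza-dC sensitizer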
CaV13 FRET inh: Primary screen for inhibitors of IQ motif and Ca2+-dependent inactivation inhibitor domain binding in CACNA1D, Förster resonance energy transfer in living cells, …. HEK cells, CFP/YFP FRET ICDI-IQ, plate reader, 10 min; percent FRET-ratio fall versus neutral wells. inhibition, % at 12.3 µM. actives 0.098% (n = 340,000);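 active = mean replicate inhibition of at least 30% and at least 1% of replicates passing that level; inconclusive = only one of the two criteria is met; inactive = neither criterion is met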;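 note: 0% = median of the neutral control wells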
Casp6 inh: human caspase-6 inhibitors, primary screen, biochemical, VEID-R110 fluorescence, single point, set 2. P55212. purified caspase-6, Z-VEID-R110 cleavage fluorescence. inhibition, % at 12.5 µM. actives 0.53% (n = 350,000);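 active = mean inhibition across replicates at least about 35%, with every replicate also reaching that limit, limit read from the data; inconclusive = only one of the two criteria met; inactive = neither criterion met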;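 note: 0% = median of neutral control wells and 100% = no fluorescence left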
Target sequence (P55212 24-179 limits assumed): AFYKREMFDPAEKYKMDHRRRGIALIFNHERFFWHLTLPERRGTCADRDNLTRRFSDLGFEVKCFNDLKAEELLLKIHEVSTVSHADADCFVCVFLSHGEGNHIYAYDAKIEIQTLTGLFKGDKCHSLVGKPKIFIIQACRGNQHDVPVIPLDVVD
Target sequence (P55212 194-293 limits assumed): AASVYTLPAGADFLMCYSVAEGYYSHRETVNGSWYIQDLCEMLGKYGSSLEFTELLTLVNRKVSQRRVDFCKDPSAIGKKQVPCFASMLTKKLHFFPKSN
Active calls of the source: *; ? = inconclusive; · = no result given.

SMILES | DENV2 CPE | FN deposition inh | XiGFP reactiv | CaV13 FRET inh | Casp6 inh
N#Cc1cccc(-c2ccc([C@@H]3[C@H](CO)N4CCCCN(C(=O)Nc5ccc(F)cc5)C[C@@H]34)cc2)c1 | 25.5* | · | 0.3 | · | ·
COc1ccc(-c2nnc3ccc(SCC(=O)N4CCCCC4)nn23)cc1OC | 29.5* | -3.3 | 0.0 | -6.8 | -0.7
O=C(O)c1cccc2cccc(-c3c4ccc(=O)c(O)c-4oc4c(O)c(O)ccc34)c12 | 5.9 | 5.8 | 0.0 | -15.9 | 98.6*
Cc1cccc(S(=O)(=O)N2CC[C@@H]3[C@H]2c2cc(-c4ccccc4F)ccc2N[C@@H]3CO)c1 | 40.0* | 2.8 | 0.2 | · | ·
CCOc1ccc(/C=C2\SC(=O)N(CCNC(=O)CN3C(=O)NC4(CCCC4)C3=O)C2=O)cc1OC | 55.6* | · | 0.3 | · | 2.5
COCC1OS(=O)(=O)NC(CC(=O)SC(C)(C)C)C1C (stereo not drawn) | -12.3 | -2.4 | 0.1 | -4.1 | -1.1
C[C@H]1CN([C@@H](C)CO)C(=O)c2cccc(NC(=O)c3ccncc3)c2O[C@@H]1CN(C)C(=O)Nc1ccc(F)cc1 | -3.3 | 7.2 | 0.1 | · | 1.5
Cc1noc(C)c1S(=O)(=O)N(C)C[C@@H]1OCCCC[C@H](C)Oc2ccc(NC(=O)NC(C)C)cc2C(=O)N([C@H](C)CO)C[C@H]1C | 86.4* | -12.5 | 0.5 | · | 2.0
CC1CCN(S(=O)(=O)c2ccc(C(=O)Nc3nnc(-c4ccco4)o3)cc2)CC1 | 89.6* | -0.6 | 0.1 | -3.3 | -3.8
Cc1ccc(S(=O)(=O)Nc2cccc3c2O[C@H](CN(C)Cc2ccc(C(F)(F)F)cc2)[C@@H](C)CN([C@@H](C)CO)C3=O)cc1 | -1.6 | · | -0.2 | · | 2.5
CCC(=O)N(C)C[C@H]1Oc2cc(Br)ccc2S(=O)(=O)N([C@@H](C)CO)C[C@@H]1C | 14.6 | -5.2 | 0.2 | · | 2.0
Nc1ccc2c3c(cccc13)C(=O)N(c1ccccc1)C2=O | ? | -12.1 | 0.6 | -111.1 | 3.5
CC(C)CC#Cc1ccc2c(c1)O[C@H](CN(C)CC1CCOCC1)[C@H](C)CN([C@H](C)CO)S2(=O)=O | -8.2 | · | -0.6 | · | 2.2
Cc1ccc([C@@H]2CC=C(C(=O)O)[C@H](c3ccc(Br)cc3)N2S(=O)(=O)c2ccccc2C)cc1 | 28.3* | -0.8 | 0.0 | -8.5 | 9.1
CCCC(=O)Nc1ccc2c(c1)OC[C@@H](C)N(C(=O)CN1CCOCC1)C[C@@H](C)[C@H](OC)CN(C)C2=O | 21.2* | -2.6 | 0.2 | · | -1.4
Cc1[nH]c2ccccc2c1/C=N/Nc1ccc([N+](=O)[O-])cc1 | -2.8 | -67.5 | 74.9* | -15.5 | -2.2
CC(=O)N1[C@H](CO)[C@H](c2ccc(-c3cccnc3)cc2)[C@@H]1CNC(=O)C1CC1 | · | · | 0.0 | · | ·
O=C(Nc1ccccc1N1CCOCC1)c1cccc(S(=O)(=O)Nc2ccccc2F)c1 | 0.2 | -0.5 | 0.0 | -17.5 | 2.7
COc1ccc2c3c([nH]c2c1)[C@H](CO)N(Cc1ccccc1Cl)CC31CCN(C(C)=O)CC1 | 22.5* | · | 0.3 | · | ·
C[C@H](NC(=O)C[C@H]1CC[C@@H](NC(=O)CN2CCOCC2)[C@H](CO)O1)c1ccccc1 | -9.1 | 3.9 | -0.2 | · | 2.5
O=C1NCCCOCc2cn(nn2)CC[C@H]1Cc1ccc(-c2ccccc2)cc1 | · | -22.0 | 0.2 | · | ·
O=C1CN(S(=O)(=O)Cc2ccccc2)C[C@@H]2[C@@H](c3ccc(C#Cc4ccc(F)cc4)cc3)[C@H](CO)N12 | -4.8 | · | 0.0 | · | -2.4
COc1ccc2ccccc2c1-c1c(OC)ccc2ccccc12 | 25.8* | · | · | · | -2.4
CN(C)CC(=O)N1[C@@H](CO)[C@@H](c2ccccc2)C12CN(C(=O)c1cccc(F)c1)C2 | -17.0 | · | 0.0 | · | -6.1
O=C(Nc1ccc2c(c1)OCO2)c1cc(C2CCCCN2C(=O)OCCF)on1 (stereo not drawn) | 20.3* | 6.3 | 0.0 | -4.8 | 4.3
SMILES | DENV2 CPE | FN deposition inh | XiGFP reactiv | CaV13 FRET inh | Casp6 inh
O=C1N[C@H](c2ccccc2)COCc2cnnn2CC[C@@H]1Cc1ccc(C(F)(F)F)cc1 | · | 4.7 | 0.0 | · | ·
COC(=O)N1CCCCC1c1cc(C(=O)Nc2ccc3c(c2)OCO3)no1 (stereo not drawn) | 3.5 | 9.2 | -0.1 | -9.5 | 0.2
CO[C@@H]1CN(C)C(=O)c2cc(NC(=O)CC(F)(F)F)ccc2OC[C@H](C)N(C(=O)C2CCOCC2)C[C@@H]1C | 26.4* | 7.6 | 0.6 | · | 1.7
CCC(=O)N1CC2(C1)[C@H](c1ccccc1)[C@H](CO)N2CC1CCOCC1 | 70.4* | 5.3 | 0.1 | · | -2.8
O=S(=O)(c1ccc(F)cc1)N1CC[C@@H]2[C@@H](CO)Nc3ccc(-c4ccc(F)cc4)cc3[C@@H]21 | 51.1* | -2.0 | 0.1 | · | ·
NC(=O)CC(NC(=O)Cc1cccc2ccccc12)c1ccc(NCCc2ccc(F)cc2)c([N+](=O)[O-])c1 (stereo not drawn) | · | -13.7 | 0.5 | -6.8 | ·
CCCC(=O)Nc1ccc2c(c1)C(=O)N(C)C[C@H](OC)[C@@H](C)CN(Cc1ccncc1)[C@@H](C)CO2 | · | 3.8 | -0.4 | · | ·
CC(C)CCn1c(=O)c2ccccc2n2c(CCC(=O)NC3CCN(Cc4ccccc4)CC3)nnc12 | -7.0 | 0.6 | -0.1 | -2.5 | -3.6
CO[C@H]1CN(C)C(=O)c2cc(NC(C)=O)ccc2OC[C@@H](C)N(C(=O)CN2CCOCC2)C[C@H]1C | -2.1 | 30.6* | 0.7 | · | 0.8
C[C@@H]1CN([C@H](C)CO)C(=O)c2cc(-c3ccccc3)cnc2O[C@@H]1CN(C)C(=O)c1ccccc1F | 105.3* | -3.6 | 0.9 | · | ·
CCCNC(=O)N1CC2(CN(S(=O)(=O)c3cccc(OC)c3)C2)c2c(n(C)c3cc(OC)ccc23)[C@H]1CO | 40.6* | · | 0.5 | · | ·
C(=C\c1ccc(C2[C@@H]3CN(Cc4cccnc4)C[C@H]2N3)cc1)/c1ccccc1 (stereo partly drawn) | -2.4 | -10.2 | 0.0 | · | 2.5
CCOC(=O)CC(NS(=O)(=O)c1ccc2[nH]cc(C(=O)O)c(=O)c2c1)c1ccc(OCC)c(OC)c1 (stereo not drawn) | -0.5 | 3.2 | 0.0 | -7.0 | 54.1*
CCCc1c(C(=O)N/N=C/c2ccoc2)nnn1-c1nonc1N | 20.8* | 4.7 | 0.2 | -8.8 | 8.7
CO[C@@H]1CN(C)C(=O)c2cc(NC(=O)CC(F)(F)F)ccc2OC[C@H](C)NC[C@@H]1C | 0.3 | -22.7 | 0.1 | · | -1.9
Cc1ccc(-c2nc3ncccn3c2N)cc1 | 6.7 | · | 0.1 | -7.6 | -3.6
